Assay outcomes from PubChem.
The list is not random: actives were taken first. Their share in the collection is about 11%.
Htt clearance: clearance of mutant huntingtin inclusions, primary screen, imaging, HeLa Exon1htt(103Q)mCFP, confocal imaging; aggregate imaging; zero = plate's median compound well; inhibition, % at 1.5 µM; 47,000 compounds, 0.42% hits; AID 853, 2007;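 active = inhibition of aggregate fluorescence above about 70%, also judged a hit by eye on the cell image, limit read from the data, passing the limit was not always enough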;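 note: cells exposed to compound for three days before fixation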
D1 allo mod: D1 CRE-luciferase signal change, two-sided – cell-based, HEK293 D1, dopamine EC30, D1 allosteric modulator project, primary screen. AID 641, 2007. 58,000 compounds, 5.9% hits. B-score at 10 µM. dopamine EC30 potentiation; actives deviate in either direction. D(1A) dopamine receptor (Homo sapiens), P21728;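 active = luminescence count or its row- and column-corrected plate score outside the 99.7% band of the plate's sample wells, on either side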
M1 antag: antagonists of rat M1 muscarinic receptor. 64,000 compounds, 3.4% hits. AID 628, 2007. Muscarinic acetylcholine receptor M1 (Rattus norvegicus), P08482. CHO-M1 cells, Fluo-4 calcium, ACh EC80 antagonist mode; stronger effect = lower value. B-score at 10 µM;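 active = calcium fluorescence response, raw or row-and-column corrected B-score, differing from the plate sample mean either way at a set confidence level, mostly lower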
SF1 activator: activators of human SF-1, primary screen, cell-based, CHO-K1, Gal4-SF-1 LBD, luciferase luminescence; Steroidogenic factor 1 (Homo sapiens), Q13285; CHO-K1 Gal4-SF-1 LBD luciferase reporter; % increase over DMSO SF-1-specific signal; activation, % at 10 µM; 65,000 compounds, 1.9% hits;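 active = activation above the mean activation of all tested compounds plus 3 SD, cut at about 50% in these data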
Target sequence (Q13285 whole entry, looked up, the tested form may be a part): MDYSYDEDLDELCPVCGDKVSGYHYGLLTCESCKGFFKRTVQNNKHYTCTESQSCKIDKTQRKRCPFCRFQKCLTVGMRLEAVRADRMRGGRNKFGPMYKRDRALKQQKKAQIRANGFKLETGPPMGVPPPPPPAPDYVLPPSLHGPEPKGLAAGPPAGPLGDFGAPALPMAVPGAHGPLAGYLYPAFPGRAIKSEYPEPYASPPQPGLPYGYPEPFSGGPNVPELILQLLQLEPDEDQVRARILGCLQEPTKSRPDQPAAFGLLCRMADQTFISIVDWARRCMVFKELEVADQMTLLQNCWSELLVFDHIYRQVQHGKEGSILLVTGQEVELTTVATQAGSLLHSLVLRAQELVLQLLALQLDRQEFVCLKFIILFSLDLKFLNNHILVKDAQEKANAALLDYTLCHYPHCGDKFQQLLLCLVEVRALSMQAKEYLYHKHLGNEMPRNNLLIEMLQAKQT
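Test system: CHO-K1 cells co-transfected with Gal4 DBD–human SF-1 LBD, 5xGal4 luciferase reporter. Quantity: 4,000 cells per well. Compound: 10 µM only. Incubation: compound added 1 h post-seeding, 20 h exposure at 37 °C, 5% CO2. Detection: SteadyLite luciferase luminescence. Replication: one test per compound.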
RORa activator: activators of orphan receptor RORA, primary screen, cell-based, luminescence | AID 560, 2006 | Nuclear receptor ROR-alpha (Homo sapiens), P35398 | 65,000 compounds, 1.5% hits | CHO-K1 Gal4-RORA LBD luciferase reporter; percent increase over mock-subtracted basal signal | activation, % at 10 µM;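 active = activation above the mean of all tested compounds plus 3 SD, cut at about 49% in these data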;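 note: 0% = DMSO-treated RORA cells and 100% = added signal equal to DMSO minus mock-transfected cells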
M1 agonist: M1 muscarinic receptor agonists, primary screen, CHO-M1 cells, Fluo-4 calcium, agonist mode; Muscarinic acetylcholine receptor M1; Fluo-4 calcium fluorescence; stronger effect = higher value; B-score at 10 µM; 64,000 compounds, 3% hits;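 active = fluorescence rise, raw or as B-score row- and column-corrected plate score, outside the 99.7% band of its plate's samples, either direction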
Starred values were filed as active, the others as inactive; . = no result given.

SMILES | Htt clearance | D1 allo mod | M1 antag | SF1 activator | RORa activator | M1 agonist
O=c1[nH]c(=O)n(Cc2ccccc2)c2c1CCC2 | . | 0.42 | -0.037 | -11 | -8 | 0.02
O=C(NCCc1ccccc1)NC1CCCCC1 | 54 | -2.5* | 0.16 | 28 | 31 | -0.27
CNS(=O)(=O)c1ccc(OC)c(-c2nnc3c4ccccc4c(C)nn23)c1 | 4 | . | . | . | . | .
O=C(Nc1ccc(-c2nc3ccccc3[nH]2)cc1)c1ccco1 | . | . | -1.4 | 78* | 34 | 1.6
O=C(NCc1ccc(F)cc1)c1cnn2ccccc12 | 75* | . | . | . | . | .
COC1(c2cc(-c3ccccc3)nc(N)n2)CCCCC1 | 10 | 0.37 | -0.66 | 7 | 0 | 0.091
Fc1ccccc1OCCSc1nnnn1-c1ccccc1 | 44 | -0.81 | . | 46 | 43 | .
Clc1ccc(-c2nnc(-c3ccco3)o2)cc1 | 48 | -0.59 | -0.2 | 35 | 50* | -0.62
O=C(NCCCN1CCCC1)c1ccc(CS(=O)(=O)c2ccc(Br)cc2)o1 | . | -0.46 | -1.2 | -1 | -12 | 0.84
O=C(c1ccccc1)N1CCN(C2CC(=O)N(CCc3ccccc3)C2=O)CC1 (configuration not stated) | -24 | . | 0.78 | 15 | 1 | -0.74
C=CCOC(=O)C1=C(C)NC(=O)NC1C1CC=CCC1 (configuration not stated) | . | 0.11 | -0.11 | -13 | -11 | 0.0048
CS(=O)(=O)N1CCN(c2nc3ccccc3s2)CC1 | 14 | -0.7 | -0.5 | 28 | 58* | 0.35
Cn1c(-c2ccc(Br)o2)nc2cc(Br)ccc21 | -2 | -0.16 | 0.48 | 89* | 39 | 0.59
COc1cc2nc(-c3ccc(Br)o3)oc(=O)c2cc1OC | 10 | 1 | 0.034 | -3 | -8 | -0.072
Cc1nc(SCCCSc2n[nH]c(C)n2)n[nH]1 | 9 | 0.0095 | 0.0084 | -13 | -1 | -0.035
CCCOc1ccc(-c2nnc(N)s2)cc1 | 66 | -0.5 | 0.038 | 59* | 44 | 0.011
COC(=O)c1c(NC(=O)CCCC(=O)O)sc(C)c1C | . | -0.52 | -0.00099 | 1 | 4 | -0.0065
Cc1ccc(C(=O)C2=C(O)C(=O)N(CCCn3ccnc3)C2c2ccc(OC(C)C)cc2)o1 (configuration not stated) | -8 | -0.53 | -0.099 | 16 | 2 | -0.23
CCCn1nnc(NC(=O)c2cc3ccccc3o2)n1 | 44 | -2.4 | -0.035 | 20 | 49* | -0.62
CCCCC(c1nnnn1C1CCCC1)N1CCN(C(=O)c2ccco2)CC1 (configuration not stated) | -9 | -0.46 | -0.18 | -17 | -22 | -0.54
CCCCCn1c(=NC(C)=O)c(C#N)cc2c(=O)n3cccc(C)c3nc21 | . | 0.81 | 0.039 | -8 | -14 | 5.3*
COc1ccc(C2CC(C(F)(F)F)n3nc(C(=O)N(C)Cc4cn(C)nc4C)c(Cl)c3N2)cc1 (configuration not stated) | . | 0.74 | -0.0022 | 14 | 10 | -0.71
COc1ccccc1N=c1scc(-c2ccc3c(c2)NC(=O)CO3)n1CC1CCCO1 (configuration not stated) | . | -2.8* | -0.27 | -7 | -4 | 2.8
CCCCC(=O)Nc1cccc(-c2cn3ccsc3n2)c1 | . | 0.24 | 0.15 | 30 | 58* | 2.1
O=C(c1cc(-c2ccc(F)cc2)on1)N1CCCC1 | . | -3.6* | 0.83 | -6 | -10 | 0.82
SMILES | Htt clearance | D1 allo mod | M1 antag | SF1 activator | RORa activator | M1 agonist
Cc1nn(C(=O)c2c([N+](=O)[O-])cnn2C)c(C)c1Cl | 14 | . | . | . | . | .
Cc1ccccc1-n1nnnc1SC1CCOC1=O (configuration not stated) | . | 0.22 | -0.0053 | 1 | 38 | -0.97
COc1ccc(-c2nc(C#N)c(N3CCCCCC3)o2)cc1OC | . | 2.2 | -0.44 | 20 | 20 | 0.79
CCOC(=O)N1CCN(C(=O)CCCOc2ccccc2)CC1 | . | -0.67 | -0.12 | 75* | 38 | 0.91
CCS(=O)(=O)Nc1ccc2c(c1)N(C(C)=O)c1ccccc1CC2 | -3 | -1 | 0.018 | 9 | 0 | 0.5
COc1ccc(CNC(=O)CSc2nnc(C)s2)cc1 | . | . | 1.2 | 8 | -14 | 0.12
CCn1nnc(NC(=O)c2cc3ccccc3o2)n1 | 0 | -0.17 | 3.4* | 12 | -7 | 0.21
CCc1nc(C)cc(N)c1OCc1ccccc1 | . | -0.69 | -1 | -15 | 2 | 0.88
O=C(Nc1ccc(Oc2ccccc2)cc1)C1CCCO1 (configuration not stated) | -7 | -0.2 | 0.59 | 58* | 27 | 0.33
Cc1ccc2oc(Nc3nc(C)cc(C)n3)nc2c1 | -8 | 0.14 | -0.049 | 22 | 52* | -0.29
N#CCCn1c(Cl)nc2ccccc21 | 40 | -0.4 | -1.7 | 3 | -2 | -0.17
Cn1c(CN2CCCCC2)c(C#N)c2ccccc21 | -6 | -2.2* | 0.012 | 5 | -5 | 0.99
O=C1NCC(O)=C1C=NC12CC3CC(CC(C3)C1)C2 | . | 0.33 | -0.59 | 6 | 14 | -0.0058
O=C(COc1ccc(Cl)cc1)Nc1ccccc1N1CCOCC1 | -9 | 0.25 | -0.083 | -8 | -6 | 0.99
CCc1cccc(CC)c1N(COC)C(=O)Cn1c(C(C)O)nc2ccccc21 (configuration not stated) | . | -0.055 | 0.75 | -21 | 4 | -0.037
CCC(C)N1CCN(C(=O)c2cccs2)CC1 (configuration not stated) | 7 | . | . | . | . | .
COc1cc(C(=O)Nc2ccc3c(c2)OCCO3)ccc1OC(F)F | . | 0.1 | 0.12 | 64* | 76* | 2.2
COC(=O)C1=C(C)Nc2nc(-c3ccccc3)nn2C1c1ccc(C)o1 (configuration not stated) | . | -7.3* | -0.12 | 1 | 26 | -0.17
c1ccc(-c2nc(NCCCn3ccnc3)c3oc4ccccc4c3n2)cc1 | 12 | . | . | . | . | .
COC(=O)c1ccc(NC(=O)CSc2nccn2CCc2ccccc2)cc1 | -68 | . | . | . | . | .
O=C(Nc1nccs1)c1ccc(NC(=O)c2ccco2)cc1 | . | 0.26 | -0.32 | 56* | 53* | -0.88
COc1ccc(OC)c(NC(=O)Cn2cccc2)c1 | 9 | -0.41 | 1.1 | -4 | -6 | -0.24
COc1ccc(CNC(=O)c2noc3c2CCCC3)cc1 | -19 | 0.57 | 0.32 | 42 | 55* | 0.72
CCOC(=O)C(=O)Nc1nnc(CCc2ccccc2)s1 | 8 | . | . | . | . | .
